Laboratory results from ChEMBL document CHEMBL1914423, “New imidazo[2,1-b]thiazole derivatives: synthesis, in vitro anticancer evaluation, and in silico studies” (Eur J Med Chem, 2011).

System: CCRF-CEM
Experiment: Anticancer activity against human CCRF-CEM cells assessed as cell growth at 10^-5 M after 48 hrs by SRB assay
Format: functional
Conditions: read-out: Activity
How it was run: (§1)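 NCI-60 single-dose screen at one concentration. Cells grown in RPMI 1640 with 5% FBS and 2 mM L-glutamine, plated at 5000–40,000 cells/well, and pre-incubated 24 h at 37 °C in 5% CO2 before DMSO-dissolved drug was added. Cells fixed with TCA, SRB-stained, absorbance read at 515 nm. Percent growth calculated against time-zero and untreated control plates.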

| SMILES | growth at 10 µM [%] |
| --- | --- |
| COc1cccc(-c2nc3sccn3c2-c2ccnc(NCCNC(=O)c3ccccc3O)n2)c1 | 34.7 |

System: RPMI-8226
Experiment: Anticancer activity against human RPMI8226 cells assessed as cell growth at 10^-5 M after 48 hrs by SRB assay
Format: functional
Conditions: RPMI-8226, 48 h, read-out: Activity

| SMILES | growth at 10 µM [%] |
| --- | --- |
| COc1cccc(-c2nc3sccn3c2-c2ccnc(NCCNC(=O)c3ccccc3O)n2)c1 | 26 |

System: EKVX
Experiment: Anticancer activity against human EKVX cells assessed as cell growth at 10^-5 M after 48 hrs by SRB assay
Format: functional
Conditions: read-out: Activity
How it was run: as §1

| SMILES | growth at 10 µM [%] |
| --- | --- |
| COc1cccc(-c2nc3sccn3c2-c2ccnc(NCCNC(=O)c3ccccc3O)n2)c1 | 98.9 |

System: HOP-62
Experiment: Anticancer activity against human HOP62 cells assessed as cell growth at 10^-5 M after 48 hrs by SRB assay
Format: functional
Conditions: HOP-62, 48 h, read-out: Activity
How it was run: as §1

| SMILES | growth at 10 µM [%] |
| --- | --- |
| COc1cccc(-c2nc3sccn3c2-c2ccnc(NCCNC(=O)c3ccccc3O)n2)c1 | 114 |

System: HOP-92
Experiment: Anticancer activity against human HOP92 cells assessed as cell growth at 10^-5 M after 48 hrs by SRB assay
Format: functional
Conditions: HOP-92, 48 h, read-out: Activity
How it was run: as §1

| SMILES | growth at 10 µM [%] |
| --- | --- |
| COc1cccc(-c2nc3sccn3c2-c2ccnc(NCCNC(=O)c3ccccc3O)n2)c1 | 75.5 |

System: NCI-H226
Experiment: Anticancer activity against human NCI-H226 cells assessed as cell growth at 10^-5 M after 48 hrs by SRB assay
Format: functional
Conditions: NCI-H226, 48 h, read-out: Activity

| SMILES | growth at 10 µM [%] |
| --- | --- |
| COc1cccc(-c2nc3sccn3c2-c2ccnc(NCCNC(=O)c3ccccc3O)n2)c1 | 97.7 |

System: NCI-H23
Experiment: Anticancer activity against human NCI-H23 cells assessed as cell growth at 10^-5 M after 48 hrs by SRB assay
Format: functional
Conditions: NCI-H23, 48 h, read-out: Activity

| SMILES | growth at 10 µM [%] |
| --- | --- |
| COc1cccc(-c2nc3sccn3c2-c2ccnc(NCCNC(=O)c3ccccc3O)n2)c1 | 93.4 |

System: NCI-H322M
Experiment: Anticancer activity against human NCI-H322M cells assessed as cell growth at 10^-5 M after 48 hrs by SRB assay
Format: functional
Conditions: read-out: Activity

| SMILES | growth at 10 µM [%] |
| --- | --- |
| COc1cccc(-c2nc3sccn3c2-c2ccnc(NCCNC(=O)c3ccccc3O)n2)c1 | 95.6 |

System: NCI-H522
Experiment: Anticancer activity against human NCI-H522 cells assessed as cell growth at 10^-5 M after 48 hrs by SRB assay
Format: functional
Conditions: NCI-H522, 48 h, read-out: Activity

| SMILES | growth at 10 µM [%] |
| --- | --- |
| COc1cccc(-c2nc3sccn3c2-c2ccnc(NCCNC(=O)c3ccccc3O)n2)c1 | 61.7 |

System: HCT-116
Experiment: Anticancer activity against human HCT116 cells assessed as cell growth at 10^-5 M after 48 hrs by SRB assay
Format: functional
Conditions: HCT-116, 48 h, read-out: Activity
How it was run: as §1

| SMILES | growth at 10 µM [%] |
| --- | --- |
| COc1cccc(-c2nc3sccn3c2-c2ccnc(NCCNC(=O)c3ccccc3O)n2)c1 | 69.7 |

System: HCT-15
Experiment: Anticancer activity against human HCT15 cells assessed as cell growth at 10^-5 M after 48 hrs by SRB assay
Format: functional
Conditions: HCT-15, 48 h, read-out: Activity
How it was run: as §1

| SMILES | growth at 10 µM [%] |
| --- | --- |
| COc1cccc(-c2nc3sccn3c2-c2ccnc(NCCNC(=O)c3ccccc3O)n2)c1 | 66.1 |

System: HT-29
Experiment: Anticancer activity against human HT-29 cells assessed as cell growth at 10^-5 M after 48 hrs by SRB assay
Format: functional
Conditions: HT-29, 48 h, read-out: Activity
How it was run: as §1

| SMILES | growth at 10 µM [%] |
| --- | --- |
| COc1cccc(-c2nc3sccn3c2-c2ccnc(NCCNC(=O)c3ccccc3O)n2)c1 | 96.4 |

System: KM12
Experiment: Anticancer activity against human KM12 cells assessed as cell growth at 10^-5 M after 48 hrs by SRB assay
Format: functional
Conditions: KM12, 48 h, read-out: Activity
How it was run: as §1

| SMILES | growth at 10 µM [%] |
| --- | --- |
| COc1cccc(-c2nc3sccn3c2-c2ccnc(NCCNC(=O)c3ccccc3O)n2)c1 | 77.2 |

System: SF-268
Experiment: Anticancer activity against human SF268 cells assessed as cell growth at 10^-5 M after 48 hrs by SRB assay
Format: functional
Conditions: SF-268, 48 h, read-out: Activity

| SMILES | growth at 10 µM [%] |
| --- | --- |
| COc1cccc(-c2nc3sccn3c2-c2ccnc(NCCNC(=O)c3ccccc3O)n2)c1 | 93.6 |

System: SF-539
Experiment: Anticancer activity against human SF539 cells assessed as cell growth at 10^-5 M after 48 hrs by SRB assay
Format: functional
Conditions: SF-539, 48 h, read-out: Activity

| SMILES | growth at 10 µM [%] |
| --- | --- |
| COc1cccc(-c2nc3sccn3c2-c2ccnc(NCCNC(=O)c3ccccc3O)n2)c1 | 98 |

System: SNB-75
Experiment: Anticancer activity against human SNB75 cells assessed as cell growth at 10^-5 M after 48 hrs by SRB assay
Format: functional
Conditions: SNB-75, 48 h, read-out: Activity
How it was run: (§2)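 NCI-60 single-dose screen: cells in RPMI 1640 with 5% FBS and 2 mM L-glutamine, plated at 5000–40,000 cells/well by doubling time, and preincubated 24 h at 37 °C. Compound given at one concentration from DMSO stock. Cells TCA-fixed and SRB-stained, absorbance at 515 nm. Percent growth relative to time-zero and untreated controls; inhibition % = 100 − growth %.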

| SMILES | growth at 10 µM [%] |
| --- | --- |
| COc1cccc(-c2nc3sccn3c2-c2ccnc(NCCNC(=O)c3ccccc3O)n2)c1 | 103 |

System: U-251
Experiment: Anticancer activity against human U251 cells assessed as cell growth at 10^-5 M after 48 hrs by SRB assay
Format: functional
Conditions: U-251, 48 h, read-out: Activity
How it was run: as §2

| SMILES | growth at 10 µM [%] |
| --- | --- |
| COc1cccc(-c2nc3sccn3c2-c2ccnc(NCCNC(=O)c3ccccc3O)n2)c1 | 103 |

System: LOX IMVI
Experiment: Anticancer activity against human LOXIMVI cells assessed as cell growth at 10^-5 M after 48 hrs by SRB assay
Format: functional
Conditions: read-out: Activity
How it was run: as §1

| SMILES | growth at 10 µM [%] |
| --- | --- |
| COc1cccc(-c2nc3sccn3c2-c2ccnc(NCCNC(=O)c3ccccc3O)n2)c1 | 68.5 |

System: Malme-3M
Experiment: Anticancer activity against human MALME-3M cells assessed as cell growth at 10^-5 M after 48 hrs by SRB assay
Format: functional
Conditions: read-out: Activity
How it was run: as §1

| SMILES | growth at 10 µM [%] |
| --- | --- |
| COc1cccc(-c2nc3sccn3c2-c2ccnc(NCCNC(=O)c3ccccc3O)n2)c1 | 57.5 |

System: SK-MEL-2
Experiment: Anticancer activity against human SK-MEL-2 cells assessed as cell growth at 10^-5 M after 48 hrs by SRB assay
Format: functional
Conditions: SK-MEL-2, 48 h, read-out: Activity

| SMILES | growth at 10 µM [%] |
| --- | --- |
| COc1cccc(-c2nc3sccn3c2-c2ccnc(NCCNC(=O)c3ccccc3O)n2)c1 | 80.7 |

System: OVCAR-3
Experiment: Anticancer activity against human OVCAR3 cells assessed as cell growth at 10^-5 M after 48 hrs by SRB assay
Format: functional
Conditions: OVCAR-3, 48 h, read-out: Activity

| SMILES | growth at 10 µM [%] |
| --- | --- |
| COc1cccc(-c2nc3sccn3c2-c2ccnc(NCCNC(=O)c3ccccc3O)n2)c1 | 75 |

System: OVCAR-5
Experiment: Anticancer activity against human OVCAR5 cells assessed as cell growth at 10^-5 M after 48 hrs by SRB assay
Format: functional
Conditions: OVCAR-5, 48 h, read-out: Activity

| SMILES | growth at 10 µM [%] |
| --- | --- |
| COc1cccc(-c2nc3sccn3c2-c2ccnc(NCCNC(=O)c3ccccc3O)n2)c1 | 112 |

System: OVCAR-8
Experiment: Anticancer activity against human OVCAR8 cells assessed as cell growth at 10^-5 M after 48 hrs by SRB assay
Format: functional
Conditions: OVCAR-8, 48 h, read-out: Activity

| SMILES | growth at 10 µM [%] |
| --- | --- |
| COc1cccc(-c2nc3sccn3c2-c2ccnc(NCCNC(=O)c3ccccc3O)n2)c1 | 55.2 |

System: SK-OV-3
Experiment: Anticancer activity against human SKOV3 cells assessed as cell growth at 10^-5 M after 48 hrs by SRB assay
Format: functional
Conditions: SK-OV-3, 48 h, read-out: Activity

| SMILES | growth at 10 µM [%] |
| --- | --- |
| COc1cccc(-c2nc3sccn3c2-c2ccnc(NCCNC(=O)c3ccccc3O)n2)c1 | 90 |

System: 786-0
Experiment: Anticancer activity against human 786-0 cells assessed as cell growth at 10^-5 M after 48 hrs by SRB assay
Format: functional
Conditions: 786-0, 48 h, read-out: Activity
How it was run: as §1

| SMILES | growth at 10 µM [%] |
| --- | --- |
| COc1cccc(-c2nc3sccn3c2-c2ccnc(NCCNC(=O)c3ccccc3O)n2)c1 | 91 |

System: A498
Experiment: Anticancer activity against human A498 cells assessed as cell growth at 10^-5 M after 48 hrs by SRB assay
Format: functional
Conditions: A498, 48 h, read-out: Activity
How it was run: as §1

| SMILES | growth at 10 µM [%] |
| --- | --- |
| COc1cccc(-c2nc3sccn3c2-c2ccnc(NCCNC(=O)c3ccccc3O)n2)c1 | 89.7 |

System: ACHN
Experiment: Anticancer activity against human ACHN cells assessed as cell growth at 10^-5 M after 48 hrs by SRB assay
Format: functional
Conditions: read-out: Activity
How it was run: as §1

| SMILES | growth at 10 µM [%] |
| --- | --- |
| COc1cccc(-c2nc3sccn3c2-c2ccnc(NCCNC(=O)c3ccccc3O)n2)c1 | 62 |

System: UO-31
Experiment: Anticancer activity against human UO31 cells assessed as cell growth at 10^-5 M after 48 hrs by SRB assay
Format: functional
Conditions: UO-31, 48 h, read-out: Activity
How it was run: as §2

| SMILES | growth at 10 µM [%] |
| --- | --- |
| COc1cccc(-c2nc3sccn3c2-c2ccnc(NCCNC(=O)c3ccccc3O)n2)c1 | 48.6 |

System: DU-145
Experiment: Anticancer activity against human DU145 cells assessed as cell growth at 10^-5 M after 48 hrs by SRB assay
Format: functional
Conditions: DU-145, 48 h, read-out: Activity
How it was run: as §1

| SMILES | growth at 10 µM [%] |
| --- | --- |
| COc1cccc(-c2nc3sccn3c2-c2ccnc(NCCNC(=O)c3ccccc3O)n2)c1 | 94.5 |

System: MCF7
Experiment: Anticancer activity against human MCF7 cells assessed as cell growth at 10^-5 M after 48 hrs by SRB assay
Format: functional
Conditions: MCF7, 48 h, read-out: Activity
How it was run: as §1

| SMILES | growth at 10 µM [%] |
| --- | --- |
| COc1cccc(-c2nc3sccn3c2-c2ccnc(NCCNC(=O)c3ccccc3O)n2)c1 | 88.5 |

System: MDA-MB-231
Experiment: Anticancer activity against human MDA-MB-231 cells assessed as cell growth at 10^-5 M after 48 hrs by SRB assay
Format: functional
Conditions: MDA-MB-231, 48 h, read-out: Activity
How it was run: as §1

| SMILES | growth at 10 µM [%] |
| --- | --- |
| COc1cccc(-c2nc3sccn3c2-c2ccnc(NCCNC(=O)c3ccccc3O)n2)c1 | 89.4 |

System: BT-549
Experiment: Anticancer activity against human BT549 cells assessed as cell growth at 10^-5 M after 48 hrs by SRB assay
Format: functional
Conditions: BT-549, 48 h, read-out: Activity
How it was run: as §1

| SMILES | growth at 10 µM [%] |
| --- | --- |
| COc1cccc(-c2nc3sccn3c2-c2ccnc(NCCNC(=O)c3ccccc3O)n2)c1 | 81.6 |

System: T47D
Experiment: Anticancer activity against human T47D cells assessed as cell growth at 10^-5 M after 48 hrs by SRB assay
Format: functional
Conditions: read-out: Activity
How it was run: as §2

| SMILES | growth at 10 µM [%] |
| --- | --- |
| COc1cccc(-c2nc3sccn3c2-c2ccnc(NCCNC(=O)c3ccccc3O)n2)c1 | 60.1 |
